{"data": "Measurements pooled from the literature", "KMT5A": "N-lysine methyltransferase KMT5A (KMT5A, Homo sapiens, UniProt Q9NQR1)"}
{"SMILES": "Cc1ccc(C(=O)Nc2ccc(CN3CCN(C)CC3)c(C(F)(F)F)c2)cc1C#Cc1cnc2cccnn12", "target": "Serine/threonine-protein kinase RIO1 (RIOK1, Homo sapiens, UniProt Q9BRS2)", "effect on": "enzyme activity", "mode": "inhibitor", "tested at": "23.5 nM", "measurement": "remaining activity", "result": "98%"}
{"SMILES": "CN(C)C1CCN(CC#Cc2nn(C3CCCC3)c3nc(NCc4ccccc4)ncc23)C1 (stereo not shown)", "target": "Tyrosine-protein kinase ITK/TSK (ITK, Homo sapiens, UniProt Q08881)", "effect on": "enzyme activity", "mode": "inhibitor", "method": "FRET", "tested at": "1 µM", "measurement": "inhibition", "result": "5%"}
{"SMILES": "Oc1ccc(-c2nc(-c3ccncc3)c(-c3ccc(F)cc3)[nH]2)cc1", "target": "Histone acetyltransferase p300 (EP300, Homo sapiens, UniProt Q09472)", "effect on": "thermal stability", "method": "DSF", "tested at": "10 µM", "measurement": "ΔTm", "result": "0.33 °C"}
{"SMILES": "Nc1ncnc2c1ncn2[C@@H]1O[C@H](CSCC[C@H](N)C(=O)O)[C@@H](O)[C@H]1O", "target": "Protein arginine N-methyltransferase 6 (PRMT6, Homo sapiens, UniProt Q96LA8)", "effect on": "thermal stability", "method": "DSF", "tested at": "100 µM", "measurement": "ΔTm", "result": "8.4 °C"}
{"SMILES": "O=c1oc2c(O)c(O)cc3c(=O)oc4c(O)c(O)cc1c4c23", "target": "KMT5A", "effect on": "cell-free assay", "tested at": "10 µM", "measurement": "inhibition", "result": "2%"}
{"SMILES": "O=C(c1ccc(F)cc1)N(Cc1ccccc1)C1CCCCC1", "target": "Delta-type opioid receptor (OPRD1, Homo sapiens, UniProt P41143)", "effect on": "ligand displacement", "tested at": "10 µM", "measurement": "inhibition", "result": "0%"}
{"SMILES": "CCN(CC)CCNC(=O)c1c(C)[nH]c(/C=C2\\C(=O)Nc3ccc(F)cc32)c1C", "target": "Protein kinase C beta type (PRKCB, Homo sapiens, UniProt P05771)", "effect on": "enzyme activity", "mode": "inhibitor", "tested at": "10 µM", "measurement": "inhibition", "result": "0%"}
{"SMILES": "Cc1cnc(NC2CCOCC2)nc1-n1cnc(C(=O)NC(CN)c2cc(F)cc(Cl)c2)c1 (stereo not shown)", "target": "Tyrosine-protein kinase ABL1 (ABL1, Homo sapiens, UniProt P00519, Y253F)", "effect on": "enzyme activity", "mode": "inhibitor", "method": "radiometric", "tested at": "1 µM", "measurement": "remaining activity", "result": "102%"}
{"SMILES": "Nc1ncnc2occ(-c3ccc(NC(=O)Nc4cc(C(F)(F)F)ccc4F)cc3)c12", "target": "Tyrosine-protein kinase ABL1, non-phosphorylated (ABL1, Homo sapiens, UniProt P00519, F317I)", "effect on": "cell-free assay", "mode": "inhibitor", "tested at": "20 µM", "measurement": "remaining signal", "result": "0.45%"}
{"SMILES": "O=c1c(O)cccc2cc(O)c(O)c(O)c12", "target": "KMT5A", "effect on": "cell-free assay", "tested at": "10 µM", "measurement": "inhibition", "result": "7%"}
{"SMILES": "COc1cc(-c2cc(-c3ccc(N4CCNCC4)cc3)cnc2N)cc(OC)c1OC", "target": "Tyrosine-protein kinase ABL1 (ABL1, Homo sapiens, UniProt P00519, T315I)", "effect on": "enzyme activity", "mode": "inhibitor", "tested at": "1 µM", "measurement": "inhibition", "result": "57%"}
{"SMILES": "Cc1cc(NC(=O)c2cccc3cc(-c4cccc5[nH]nc(N)c45)ccc23)ccc1F", "target": "Tyrosine-protein kinase ABL1 (ABL1, Homo sapiens, UniProt P00519, Q252H)", "effect on": "enzyme activity", "mode": "inhibitor", "tested at": "0.1 µM", "measurement": "activity vs control", "result": "88%"}
{"SMILES": "Oc1cccc(Nc2nc(-c3ccc(F)cc3F)cs2)c1", "target": "Cholecystokinin receptor type A (CCKAR, Homo sapiens, UniProt P32238)", "effect on": "cell-free assay", "tested at": "10 µM", "measurement": "inhibition", "result": "76%"}
